Data published in ChEMBL document CHEMBL1132658, “Second-generation peptidomimetic inhibitors of protein farnesyltransferase demonstrating improved cellular potency and significant in vivo efficacy” (J Med Chem, 1999).

Key:
[1] = Area under the curve during systemic administration; format: ADME; set-up: concentration or dose not given beside the values; settings: other: systemic administration
[2] = Biological half-life in the rat; format: ADME, organism-based; settings: in vivo
In short: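 Half-life determined after intravenous dosing in rats.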

[3] = target: Protein farnesyltransferase (Bos taurus, UniProt P29702+P49355); assay: In vitro inhibition of farnesyltransferase purified from bovine brain using scintillation proximity assay
NIH3T3 = assay: In Vitro inhibition of Ha-Ras procession by using subconfluent NIH3T3 ras-transformed cells; format: functional; settings: Mus musculus, read-out: ED50 (the source's name)
[4] = Portal vein area under the curve after intraduodenal administration; set-up: concentration or dose not given beside the values

Row | SMILES | AUC [1] | half-life [2] | IC50 [3] | EC50 (NIH3T3) | AUC [4]
1 | CSCC[C@H](NC(=O)c1ccc(CN(Cc2ccccc2)c2cccnc2)cc1-c1ccccc1C)C(=O)O | 500 ng·h/mL | 49.8 min | 0.1 nM | 13 nM | 3000 ng·h/mL
2 | CSCC[C@H](NC(=O)c1ccc(CN(C(=O)Cc2ccccc2)c2cccnc2)cc1-c1ccccc1C)C(=O)O |  |  | 39 nM | > 1000 nM | 
3 | CCCCCc1cc(C(=O)N[C@@H](CCSC)C(=O)O)c(-c2ccccc2C)cc1COc1cccnc1 |  |  | 2 nM | 1000 nM | 
4 | CSCC[C@H](NC(=O)c1ccc(CN(Cc2ccccc2)Cc2cncs2)cc1-c1ccccc1C)C(=O)O | 1600 ng·h/mL | < 24 min | 0.4 nM | 300 nM | 3200 ng·h/mL
5 | CSCC[C@H](NC(=O)c1cc(Cc2ccccc2)c(COc2cccnc2)cc1-c1ccccc1C)C(=O)O |  |  | 1 nM | > 1000 nM | 
6 | CSCC[C@H](NC(=O)c1cc(-c2cccs2)c(COc2cccnc2)cc1-c1ccccc1C)C(=O)O |  |  | 510 nM |  | 
7 | CCc1cc(C(=O)N[C@@H](CCSC)C(=O)O)c(-c2ccccc2C)cc1COc1cccnc1 |  |  | 11 nM | < 10000 nM | 
8 | CSCC[C@H](NC(=O)c1ccc(CN(Cc2cc(F)cc(F)c2)Cc2cncs2)cc1-c1ccccc1C)C(=O)O | 300 ng·h/mL | 67.8 min | 0.2 nM | 500 nM | 2400 ng·h/mL
9 | CSCC[C@H](NC(=O)c1ccc(CN(Cc2ccccc2)Cc2cscn2)cc1-c1ccccc1C)C(=O)O |  |  | 16 nM | > 1000 nM | 
10 | CSCC[C@H](NC(=O)c1cc(-c2ccc(C)cc2)c(COc2cccnc2)cc1-c1ccccc1C)C(=O)O |  |  | 370 nM |  | 
11 | CSCC[C@H](NC(=O)c1ccc(CN(Cc2ccccc2)c2cnccn2)cc1-c1ccccc1C)C(=O)O | 900 ng·h/mL | < 24 min | 0.8 nM | 50 nM | 1800 ng·h/mL
12 | CSCC[C@H](NC(=O)c1ccc(CN(CC2CCCCC2)c2cccnc2)cc1-c1ccccc1C)C(=O)O | 100 ng·h/mL | < 24 min | 0.1 nM | 10 nM | 1000 ng·h/mL
13 | CSCC[C@H](NC(=O)c1ccc(CN(Cc2ccccc2)c2cncnc2)cc1-c1ccccc1C)C(=O)O | 20 ng·h/mL | 30 min | 0.4 nM | 90 nM | 10400 ng·h/mL
14 | CSCC[C@H](NC(=O)c1ccc(CNc2cccnc2)cc1-c1ccccc1C)C(=O)O |  |  | 0.4 nM | 3000 nM | 
15 | CSCC[C@H](NC(=O)c1cc(-c2cc(Cl)cc(Cl)c2)c(COc2cccnc2)cc1-c1ccccc1C)C(=O)O |  |  | 95 nM |  | 
16 | CSCC[C@H](NC(=O)c1ccc(COc2cccnc2)cc1-c1ccccc1C)C(=O)O |  |  |  | 400 nM | 
17 | CSCC[C@H](NC(=O)c1ccc(CN(Cc2cc(F)cc(F)c2)c2cccnc2)cc1-c1ccccc1C)C(=O)O | 140 ng·h/mL | 60 min | 1.4 nM | 50 nM | 3560 ng·h/mL
18 | CSCC[C@H](NC(=O)c1cc(CCc2ccccc2)c(COc2cccnc2)cc1-c1ccccc1C)C(=O)O |  |  | 0.5 nM | 1000 nM | 
19 | CSCC[C@H](NC(=O)c1ccc(CN(C(=O)c2ccccc2)c2cccnc2)cc1-c1ccccc1C)C(=O)O |  |  | 53 nM | > 1000 nM | 
20 | CSCC[C@H](NC(=O)c1ccc(CN(Cc2ccccc2)c2ccccc2)cc1-c1ccccc1C)C(=O)O | 600 ng·h/mL | 48 min | 1.4 nM | 400 nM | 1900 ng·h/mL
21 | CSCC[C@H](NC(=O)c1cc(CC(C)C)c(COc2cccnc2)cc1-c1ccccc1C)C(=O)O |  |  | 29 nM | > 10000 nM | 
22 | CSCC[C@H](NC(=O)c1ccc(CN(Cc2ccccc2)c2cncc(F)c2)cc1-c1ccccc1C)C(=O)O | 400 ng·h/mL | < 24 min | 0.1 nM | 30 nM | 2400 ng·h/mL
23 | CSCC[C@H](NC(=O)c1cc(CC2CCCCC2)c(COc2cccnc2)cc1-c1ccccc1C)C(=O)O |  |  | 12 nM | 1000 nM | 
24 | CSCC[C@H](NC(=O)c1ccc(CN(Cc2ccccc2)Cc2nccs2)cc1-c1ccccc1C)C(=O)O |  |  | 7 nM | > 1000 nM | 
25 | CSCC[C@H](NC(=O)c1ccc(CN(c2cccnc2)S(=O)(=O)c2ccccc2)cc1-c1ccccc1C)C(=O)O |  |  | 7 nM |  | 
26 | CSCC[C@H](NC(=O)c1ccc(CN(Cc2cc(F)cc(F)c2)c2ccccc2)cc1-c1ccccc1C)C(=O)O | 10800 ng·h/mL | 114 min | 0.4 nM | 1000 nM | 14300 ng·h/mL
27 | CCCCc1cc(C(=O)N[C@@H](CCSC)C(=O)O)c(-c2ccccc2C)cc1COc1cccnc1 |  |  | 11 nM |  | 
